# From PubChem
# Shown are actives, neighbours in structure and some others; about 9.8% of the full set was active somewhere.
# Rad51 HR inh: Rad51 (human) homologous recombination inhibition; inhibition, % at 10 µM; hRad51 DNA strand exchange, fluorescence dequenching; Q06609; AID 1385; 200,000 compounds, 0.085% hits;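 active = inhibition above 40% at the single screening dose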;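 also: 0% = DMSO control wells and 100% = blanks with heterologous ssDNA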
#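 Test system: preformed human Rad51 ssDNA filaments; also added: Donor/quencher-labelled 47-bp dsDNA substrate; doses: 10 µM final, single point; times: 37 °C 15-min filament assembly, 30-min compound preincubation, 15-min exchange; detection: FRET fluorescence dequenching, excitation 485 nm, emission 520 nm; read-out basis: Fluorescence-based percent inhibition, control- and blank-normalised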
# WT yeast gro inh: growth inhibition of WT yeast, mitochondrial fusion screen; mitochondrial fusion phenotypic screen, WT strain; inhibition, % at 10 µM; AID 1362; 190,000 compounds, 2.1% hits; in the data active = inhibition above about 58%; tested in S. cerevisiae
# L major viab: Leishmania major promastigote growth inhibition; Leishmania major promastigotes, resazurin fluorescence viability; inhibition, % at 10 µM; 200,000 compounds, 9% hits; AID 1063; in the data active = inhibition above about 50%;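 also: promastigotes grown with compound for 44 hours at 28 °C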
# Calpain2 inh: blocks pig calpain II enzyme activity | 220,000 compounds, 0.37% hits | purified calpain II, fluorogenic peptide substrate, 30 min | inhibition, % at 16 µM;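 active = inhibition above about 50%, limit read from the data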
# PMI activator: activators of human phosphomannose isomerase. activation factor at 20 µM. 190,000 compounds, 0.005% hits. P34949. purified human PMI, coupled resazurin fluorescence, 20 min; stronger effect = higher value; 1 = vehicle control, 0 substrate-free wells. AID 1214;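 active = activation factor of 2 or more at 20 µM, relative to plate controls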
# Target sequence (P34949 whole entry, looked up): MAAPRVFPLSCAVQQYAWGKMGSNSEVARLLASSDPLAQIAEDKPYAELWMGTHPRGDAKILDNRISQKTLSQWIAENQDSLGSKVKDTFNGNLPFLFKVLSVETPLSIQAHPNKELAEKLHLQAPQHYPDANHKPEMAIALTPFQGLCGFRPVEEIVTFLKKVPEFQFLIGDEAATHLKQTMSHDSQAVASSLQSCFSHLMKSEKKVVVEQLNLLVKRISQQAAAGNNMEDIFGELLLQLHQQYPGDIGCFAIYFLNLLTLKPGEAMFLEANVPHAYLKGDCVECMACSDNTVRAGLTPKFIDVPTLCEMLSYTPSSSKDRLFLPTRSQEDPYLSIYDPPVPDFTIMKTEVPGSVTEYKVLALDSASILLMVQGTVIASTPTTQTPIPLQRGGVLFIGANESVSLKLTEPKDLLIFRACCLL
# PMI act satM6P: PMI (human) activation, high substrate | coupled PMI enzyme assay, resazurin fluorescence, 20 min; stronger effect = higher value; 1 = untreated enzyme, 0 = substrate-free blank | 190,000 compounds, 0.34% hits | activation factor at 20 µM;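 active = activation factor of 2 or more at 20 µM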
#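 Material: human phosphomannose isomerase with PGI, G6PDH, diaphorase coupling enzymes. Quantity: 15 ng/mL PMI. Medium: HEPES pH 7.4 buffer with MgCl2 and Tween-20. Reagent: Near-saturating mannose-6-phosphate, 1.0 mM. Compound: 20 µM single dose. Times: enzyme reaction with compound 20 min at room temperature. Detection: resorufin fluorescence at Ex 544/Em 590 nm.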
# * marks the source's active call; other numbers are inactive results; i = inactive; . = no result given.
SMILES,Rad51 HR inh,WT yeast gro inh,L major viab,Calpain2 inh,PMI activator,PMI act satM6P
N#CC1=C(N)Oc2ccc3ccccc3c2C1c1cccnc1 (centres undefined),13,5,88*,17,1,0.9
O=C(COC(=O)C(c1ccccc1)c1ccccc1)NCc1ccco1,4,9,-5,2,1,0.9
Fc1ccc(N2CCN(C(c3cccs3)c3nnnn3CCc3ccccc3)CC2)cc1 (centres undefined),-3,10,71*,-2,0.9,0.9
S=C(NCCCN1CCOCC1)Nc1ccc(Cl)c(Cl)c1,.,2,95*,-3,1.1,1.1
COc1ccc(-c2ccc(-c3nc4c(c(=O)[nH]c(=O)n4Cc4ccccc4)n3C)o2)c([N+](=O)[O-])c1,-3,31,72*,10,0.9,0.6
OCCC1CN(Cc2nc(-c3ccc(F)cc3)cs2)CCN1CCc1ccccc1 (centres undefined),-12,-14,85*,-14,0.8,0.9
Cc1ccc(CNC(=O)CSCc2ccc(F)cc2)cc1,46*,7,4,-11,1,1
O=C(CN1CCCCC1)Nc1ccc(C(F)(F)F)cc1Cl,23,.,.,12,.,.
CN(C)c1ccc(C=Nc2ccc(N(C)C)cc2)cc1,7,21,71*,-4,0.6,0.4
CCc1ccc(N=CC23c4ccccc4C(c4ccccc42)C2C(=O)N(c4ccc(OC)cc4)C(=O)C23)cc1 (centres undefined),-4,21,89*,-38,0.8,0.9
COC(=O)c1sc(NC(=O)/C=C/c2ccccc2Cl)nc1C,8,2,-3,-120,1.1,1.1
C/C(=N\NC(=O)CNC(=O)c1ccc2c(c1)OCO2)c1ccco1,-4,-15,53*,7,0.9,0.9
CCC(C)n1c(SCC(=O)Nc2ccccc2C(F)(F)F)nc2ccsc2c1=O (centres undefined),-1,18,96*,37,1,1
N[C@H]1CONC1=O,-2,.,.,.,.,.
NC(=O)c1cc(Cc2ccccc2)sc1NC(=O)c1ccco1,12,72*,-1,-20,0.7,0.9
COc1cc(NC(=O)C(C)C)ccc1NC(=O)c1ccco1,5,47,-7,-17,0.9,0.9
CN(CC(O)CON=C1c2ccccc2-c2ccccc21)S(=O)(=O)c1ccc(Br)cc1 (centres undefined),-4,46,100*,19,0.9,0.9
CC(Sc1ccc(Cl)cc1)C(=O)Nc1ccccc1-c1ccccc1 (centres undefined),0,75*,10,8,0.9,0.9
COCCn1c(SCC(=O)Nc2ccc(C)cc2C)nc2c(oc3ccccc32)c1=O,7,-11,54*,3,1.1,1.1
Fc1ccccc1-c1nc(NCCCN2CCOCC2)c2ccccc2n1,.,-2,43,-6,1,1
Cc1c(Cl)cccc1NC(=O)Cn1cc(C(F)(F)F)cc(Cl)c1=O,15,4,-4,-35,1.1,1.1
Cc1c(CCOC(=O)CC23CC4CC(CC(C)(C4)C2)C3)sc[n+]1CC(=O)c1ccccc1,2,3,92*,18,1,1.1
CC1(C)CC2CC(C)(CN2C(=O)COC(=O)CNC(=O)c2ccc(Cl)c(Cl)c2)C1 (centres undefined),-10,7,-5,20,0.9,1
O=c1c2ccccc2n2c(-c3ccc(F)cc3)nnc2n1Cc1ccccc1,0,-13,56*,-7,1,1
COc1cc(/C=N/N2CCOCC2)ccc1OCc1ccc(Cl)cc1,-16,14,-11,-6,0.9,0.8
SMILES,Rad51 HR inh,WT yeast gro inh,L major viab,Calpain2 inh,PMI activator,PMI act satM6P
O=C(O)c1cccnc1SCc1cccc(Cl)c1,-26,-11,1,-36,1.3,1.2
CC(C)CC(NS(=O)(=O)c1ccccc1)C(=O)O (centres undefined),4,-7,-5,-6,0.9,0.9
CC12CCC(C(=O)N(CSC(=S)N/N=C\c3ccccc3O)C1=O)C2(C)C (centres undefined),9,35,85*,-22,0.8,1.1
CCOC(=O)N1CCN(C(=O)CN(c2cccc(C)c2)S(=O)(=O)c2ccccc2)CC1,2,4,5,-11,1,1
O=C(/C=C/c1cccc([N+](=O)[O-])c1)N1CCOCC1,-9,9,38,-4,1,1.1
O=C(C1CCN(S(=O)(=O)N2CCOCC2)CC1)N1CCN(c2ccc(F)cc2)CC1,-15,-4,-4,3,1.1,1.1
Cn1nnnc1SCC(=O)Nc1ccccc1C(N)=O,-8,3,2,16,1.1,1.1
CCC(=O)c1ccc(OCC(O)CN(C)C2CCCCC2)cc1 (centres undefined),.,15,92*,32,0.9,1
O=C(/C=C/Nc1ccccc1O)c1ccco1,-1,.,.,3,.,.
Cc1nc(NC(=O)CSc2nnc(N)s2)c(Cl)cc1Cl,6,-9,-3,-10,1.3,1.5
CC1(C)CC(=O)C(CCC(=O)c2ccccc2)C(C)(C)N1 (centres undefined),-5,10,90*,-35,1.1,1.1
CC(C)(C)c1nnc(N/N=C/c2cc(Br)ccc2O)n(N)c1=O,.,16,98*,11,0.9,1.1
CC(C)=NN/C(N)=N/C(=S)Nc1ccc(C)cc1,-3,26,46,11,0.9,0.9
CC1CC(C)(C)NC(=S)N1CCCC(=O)Nc1ccc(F)cc1 (centres undefined),6,18,-2,-5,1.1,1
CC1=C(C(=O)OCC(C)C)C(c2ccsc2)C2=C(CCCC2=O)N1 (centres undefined),11,6,6,-53,0.9,1
O=C(N1CCCC1)C12CC3CCC(CC(C3)C1)C2,4,1,-3,-20,0.9,0.9
COc1ccc(-c2cc(C3CCN(c4cc(Cl)nc(N)n4)CC3)[nH]n2)cc1,3,62*,31,0,0.9,0.9
COc1cc(/C=C2\SC(c3ccc(C)cc3)=NC2=O)cc(OC)c1O,-131,8,57*,-38,0.7,0.7
CC(=O)C1=C(C)NC(SCSc2ccccc2)=C(C#N)C1c1cccnc1 (centres undefined),8,22,100*,-20,0.9,1
COc1cccc(C(=O)O/N=C(\N)Cc2ccc(Cl)cc2)c1,-45,68*,5,28,0.9,0.9
CCOC(=O)N/N=C1\CCS(=O)(=O)c2ccc(Cl)cc21,-8,.,.,-19,.,.
O=C(CCn1c(=O)c2ccccc2n(CC(=O)NC2CCCC2)c1=O)NCc1ccco1,3,-3,100*,-8,1.1,1.1
Cc1ccnc(N=Cc2c(O)ccc3oc4c(c23)CCCC4)c1,-39,-4,90*,-16,0.6,0.5
O=Cc1ccccc1OCCOc1ccccc1C=O,-2,-10,72*,-17,1,1.1
COc1ccc(OC)c(C2C(C(=O)c3ccccc3)=C(C)Nc3nc4ccccc4n32)c1 (centres undefined),.,-7,79*,-6,0.9,0.8
Cc1ccc(C)c(NC(=S)N(Cc2cccc(Br)c2)CC2CCC(C(=O)O)CC2)c1 (centres undefined),-22,0,-2,-78,0.9,1
COC(=O)[C@H]1[C@@H](C)N(Cc2ccccc2)C(=O)N[C@H]1c1ccccc1,-3,.,.,.,.,.
